The values below come from ChEMBL document CHEMBL1667864, “Synthesis and biological assay of 4-aryl-6-chloro-quinoline derivatives as novel non-nucleoside anti-HBV agents” (Bioorg Med Chem, 2011).

The subject of data set [1] is Hepatitis B virus. Nature of the data set: Antiviral activity against HBV infected in human HepG 2.215 cells assessed as inhibition of DNA replication by RT-PCR analysis. Format: functional, organism-based. As to conditions: HepG2.2.15. Put shortly:
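HepG 2.2.15 cells were seeded at 5 × 10⁵ per well, with medium changed every 2 days. After 6 days, compounds were added and fresh medium was fed every other day for another 6 days. Total DNA was isolated from collected cells, and HBV DNA was quantified by real-time PCR. IC₅₀ is the concentration giving 50% inhibition of HBV DNA replication.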

Data set [2] in a line: Cytotoxicity against human HepG2(2.2.15) cells. Format: cell-based.
Data set [3] has as its system Hepatitis B virus. Nature of the data set: Antiviral activity against HBV infected in human HepG 2.215 cells assessed as inhibition of HBsAg secretion by ELISA. Format: functional, organism-based. As to conditions: HepG2.2.15. On the technique in general: In an ELISA, binding on a coated surface is turned into a signal by an enzyme label.
In data set [4] the test system is Hepatitis B virus. In words: Antiviral activity against HBV infected in human HepG 2.215 cells assessed as inhibition of HBeAg secretion by ELISA. Format: functional, organism-based. As to conditions: HepG2.2.15.
Data set [5] is described as follows: Selectivity index, CC50 for human HepG 2.215 cells to IC50 for HBV infected in human HepG 2.215 cells assessed as inhibition of DNA replication. Format: functional. The procedure, abridged:
(§1)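 SI calculated as CC₅₀ (concentration killing 50% of HepG 2.2.15 cells) divided by IC₅₀ (50% inhibition of HBV DNA replication, HBeAg or HBsAg secretion).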

Data set [6] in a line: Selectivity index, CC50 for human HepG 2.215 cells to IC50 for HBV infected in human HepG 2.215 cells assessed as inhibition of HBeAg secretion. Format: functional. Put shortly: as §1
Data set [7] is described as follows: Selectivity index, CC50 for human HepG 2.215 cells to IC50 for HBV infected in human HepG 2.215 cells assessed as inhibition of HBsAg secretion. Format: functional. Put shortly: as §1

A value given as a limit tells only on which side of the number the result lay.

As usually defined, the IC50 is the midpoint of a concentration-inhibition curve. As usually defined, the CC50 is the concentration that lowers cell viability or growth by half. As to `ClCCc1c(Cl)nc2ccc(Cl)cc2c1-c1ccccc1Cl`, the results for the IC50 with Hepatitis B virus [1], in the data set on Hepatitis B virus [3] and in the data set with Hepatitis B virus [4] were 19 µM, more than 1400 µM and more than 1400 µM, respectively. The same molecule returned a cytotoxic concentration (CC50) in data set [2] of more than 1400 µM. In data set [5], the “Selectivity Index” value was more than 73.8.

Turning to `C[C@H](Cn1cnc2c(N)ncnc21)OCP(=O)(O)O` [TENOFOVIR ANHYDROUS], the “Selectivity Index” value in data set [6] is reported as more than 1.5; in data set [7], more than 1.2; in data set [5], more than 3222. Further, the 50% inhibitory concentration (IC50) in the data set with Hepatitis B virus [1] was found to be 0.54 µM; with Hepatitis B virus [3] it was 1450 µM. The molecule also yielded a CC50 in data set [2] of more than 1740 µM.

For `CC(C)(C)[Si](OCCc1c(N2CCNCC2)nc2ccc(Cl)cc2c1-c1ccccc1Cl)(c1ccccc1)c1ccccc1`, the “Selectivity Index” value is listed as less than 1 in data set [6], less than 1 in data set [7] and less than 4.43 in data set [5]. The IC50 was 42.8 µM in the data set on Hepatitis B virus [1], 18.8 µM in the data set with Hepatitis B virus [3] and more than 1170 µM in the data set with Hepatitis B virus [4]. In data set [2], this molecule came in with a 50% cytotoxic concentration (CC50) of less than 18.8 µM.

On to `COc1nc2ccc(Cl)cc2c(-c2ccccc2Cl)c1CCO`, for which the “Selectivity Index” value is reported as less than 1 in data set [6], 2.1 in data set [7] and 20.5 in data set [5]. Moreover, the 50% inhibitory concentration (IC50) with Hepatitis B virus [1] is 6.9 µM; with Hepatitis B virus [3] it was 66.3 µM; in the data set with Hepatitis B virus [4], more than 2710 µM. Also, the CC50 in data set [2] came to 141 µM.

For `CC(C)(C)[Si](OCCc1c(N2CCOCC2)nc2ccc(Cl)cc2c1-c1ccccc1Cl)(c1ccccc1)c1ccccc1`, the half-maximal inhibitory concentration (IC50) in the data set with Hepatitis B virus [1], in the data set with Hepatitis B virus [3] and in the data set with Hepatitis B virus [4] was more than 1200 µM in each case. For the same molecule, the 50% cytotoxic concentration (CC50) in data set [2] was more than 1200 µM.

For the molecule `OCCc1c(OCc2c(F)cccc2F)nc2ccc(Cl)cc2c1-c1ccccc1Cl`, the “Selectivity Index” value in data set [6] is less than 1; in data set [7], 2.5; in data set [5], 22.7. Moreover, the IC50 in the data set with Hepatitis B virus [1] came to 4.8 µM; in the data set on Hepatitis B virus [3] it was 43.5 µM; in the data set with Hepatitis B virus [4] it was 1630 µM. The molecule also yielded a 50% cytotoxic concentration (CC50) in data set [2] of 109 µM.

For the molecule `[N-]=[N+]=NCCc1c(Cl)nc2ccc(Cl)cc2c1-c1ccccc1Cl`, the IC50 with Hepatitis B virus [1] is 16.6 µM; in the data set with Hepatitis B virus [3], more than 2510 µM; with Hepatitis B virus [4], more than 2510 µM. This molecule gave a CC50 in data set [2] of more than 2510 µM. Further, the “Selectivity Index” value in data set [5] was more than 151.4.

In the case of `OCCc1c(N2CCOCC2)nc2ccc(Cl)cc2c1-c1ccccc1Cl`, the IC50 with Hepatitis B virus [1] was more than 1590 µM; in the data set on Hepatitis B virus [3] it was 323 µM; with Hepatitis B virus [4], more than 1590 µM. In data set [7], the “Selectivity Index” value is reported as more than 4.9. The molecule further gave a CC50 in data set [2] of more than 1590 µM.

With `CC(C)(C)[Si](OCCc1c(Nn2nnc3ccccc32)nc2ccc(Cl)cc2c1-c1ccccc1Cl)(c1ccccc1)c1ccccc1`, the half-inhibitory concentration (IC50) in the data set with Hepatitis B virus [1] is 4.4 µM; in the data set with Hepatitis B virus [3] it was more than 1250 µM; with Hepatitis B virus [4], more than 1250 µM. The half-maximal cytotoxic concentration (CC50) in data set [2] was more than 1250 µM. Further, the “Selectivity Index” value in data set [5] is on record as more than 284.5.

`CC(C)(C)[Si](OCCc1c(N2CCCCC2)nc2ccc(Cl)cc2c1-c1ccccc1Cl)(c1ccccc1)c1ccccc1`: the figures for the IC50 in the data set on Hepatitis B virus [1], in the data set on Hepatitis B virus [3] and in the data set on Hepatitis B virus [4] were 6.7 µM, more than 969 µM and more than 969 µM, respectively. Also, in data set [2], the CC50 was more than 969 µM. Besides, the “Selectivity Index” value in data set [5] is reported as more than 143.7.

`[N-]=[N+]=NCCc1c(N=[N+]=[N-])nc2ccc(Cl)cc2c1-c1ccccc1Cl`: the concentration for half-maximal inhibition (IC50) in the data set with Hepatitis B virus [1] is 4.5 µM; in the data set with Hepatitis B virus [3], more than 2480 µM; with Hepatitis B virus [4] it was more than 2480 µM. In data set [2], this molecule came in with a CC50 of more than 2480 µM. In addition, the “Selectivity Index” value in data set [5] was more than 551.2.

As to `CS(=O)(=O)OCCc1c(Cl)nc2ccc(Cl)cc2c1-c1ccccc1Cl`, the “Selectivity Index” value in data set [6] is more than 1.4; in data set [7] it was less than 1. The half-inhibitory concentration (IC50) with Hepatitis B virus [1] is more than 882 µM; with Hepatitis B virus [3], 1020 µM; in the data set with Hepatitis B virus [4], 647 µM. In data set [2], the 50% cytotoxic concentration (CC50) came out at 882 µM.

`CC(C)(C)[Si](OCCc1c(OCc2c(Cl)cccc2Cl)nc2ccc(Cl)cc2c1-c1ccccc1Cl)(c1ccccc1)c1ccccc1`: the half-maximal inhibitory concentration (IC50) with Hepatitis B virus [1], in the data set on Hepatitis B virus [3] and in the data set with Hepatitis B virus [4] was more than 1030 µM each time. The molecule also gave a CC50 in data set [2] of more than 1030 µM.

For the molecule `OCCc1c(N2CCCCC2)nc2ccc(Cl)cc2c1-c1ccccc1Cl`, the results for the “Selectivity Index” value in data set [6], in data set [7] and in data set [5] were 3.1, 4.1 and 1, respectively. The half-maximal inhibitory concentration (IC50) with Hepatitis B virus [1] was found to be 151 µM; with Hepatitis B virus [3], 37.5 µM; in the data set on Hepatitis B virus [4], 50 µM. Besides, in data set [2], the cytotoxic concentration (CC50) turned out to be 155 µM.

Consider `CC(=O)OCCc1c(Cl)nc2ccc(Cl)cc2c1-c1ccccc1Cl`, for which the “Selectivity Index” value in data set [6] is reported as less than 1; in data set [7], less than 1; in data set [5], 19.1. Besides, the IC50 in the data set with Hepatitis B virus [1] came out at 6.1 µM; in the data set on Hepatitis B virus [3], 147 µM; in the data set with Hepatitis B virus [4], 70.9 µM. This molecule also had a cytotoxic concentration (CC50) in data set [2] of 116 µM.

Consider `OCCc1c(Nn2nnc3ccccc32)nc2ccc(Cl)cc2c1-c1ccccc1Cl`, for which the “Selectivity Index” value in data set [6] was less than 1; in data set [7], 2.2; in data set [5], 10. The values for the IC50 in the data set on Hepatitis B virus [1], with Hepatitis B virus [3] and in the data set on Hepatitis B virus [4] were 8.3 µM, 37.7 µM and 111 µM, respectively. In data set [2], this molecule came in with a CC50 of 82.4 µM.

As for `OCCc1c(N2CCNCC2)nc2ccc(Cl)cc2c1-c1ccccc1Cl`, the “Selectivity Index” value in data set [6] and in data set [7] was less than 1 each time. The IC50 in the data set with Hepatitis B virus [1], in the data set on Hepatitis B virus [3] and with Hepatitis B virus [4] was more than 5 µM throughout. The molecule further came in with a CC50 in data set [2] of less than 5 µM.

With `CC(C)(C)[Si](OCCc1c(OS(=O)(=O)C(F)(F)F)nc2ccc(Cl)cc2c1-c1ccccc1Cl)(c1ccccc1)c1ccccc1`, the “Selectivity Index” value in data set [6] was 2; in data set [7], more than 3.4. The 50% inhibitory concentration (IC50) in the data set with Hepatitis B virus [1] is more than 1560 µM; with Hepatitis B virus [3], 454 µM; with Hepatitis B virus [4], 767 µM. In addition, in data set [2], the CC50 was more than 1560 µM.

As for `OCCc1c(OCc2c(Cl)cccc2Cl)nc2ccc(Cl)cc2c1-c1ccccc1Cl`, the “Selectivity Index” value in data set [6] amounted to 3.2; in data set [7] it was 2.1; in data set [5] it was 2.2. Moreover, the concentration for half-maximal inhibition (IC50) is 17.7 µM in the data set with Hepatitis B virus [1], 18.2 µM with Hepatitis B virus [3] and 12.2 µM in the data set with Hepatitis B virus [4]. The same molecule registered a CC50 in data set [2] of 38.5 µM.

As to `O=c1[nH]c2ccc(Cl)cc2c(-c2ccccc2Cl)c1CCO`, the “Selectivity Index” value in data set [6] came to 1.1; in data set [7], 5.5; in data set [5], 5.4. Also, the IC50 was 72.1 µM with Hepatitis B virus [1], 70.2 µM with Hepatitis B virus [3] and 340 µM with Hepatitis B virus [4]. Also, the CC50 in data set [2] stood at 388 µM.

On to `CC(C)(C)[Si](OCCc1c(OCc2c(F)cccc2F)nc2ccc(Cl)cc2c1-c1ccccc1Cl)(c1ccccc1)c1ccccc1`, for which the half-inhibitory concentration (IC50) with Hepatitis B virus [1], in the data set with Hepatitis B virus [3] and in the data set on Hepatitis B virus [4] was more than 1870 µM in each case. Moreover, the CC50 in data set [2] was more than 1870 µM.

Consider `OCCc1c(Cl)nc2ccc(Cl)cc2c1-c1ccccc1Cl`, for which the “Selectivity Index” value in data set [6] is listed as 3.8; in data set [7] it was less than 1; in data set [5] it was 4.3. Moreover, the results for the half-maximal inhibitory concentration (IC50) in the data set on Hepatitis B virus [1], in the data set on Hepatitis B virus [3] and with Hepatitis B virus [4] were 9.8 µM, 45.3 µM and 11.3 µM, respectively. The molecule also registered a CC50 in data set [2] of 42.5 µM.

For the molecule `CS(=O)(=O)OCCc1c(OS(C)(=O)=O)nc2ccc(Cl)cc2c1-c1ccccc1Cl`, the “Selectivity Index” value in data set [6] came out at 2.2; in data set [7], 48.6; in data set [5], 118.2. Further, the half-inhibitory concentration (IC50) in the data set with Hepatitis B virus [1] amounted to 6.8 µM; in the data set on Hepatitis B virus [3], 16.5 µM; in the data set on Hepatitis B virus [4], 367 µM. The molecule also registered a 50% cytotoxic concentration (CC50) in data set [2] of 804 µM.
